Source: ChEMBL document CHEMBL1833877, “Antinociceptive properties of bergenin” (J Nat Prod, 2011)
Active and inactive are the calls of the source.

Tests used:
Mus musculus [1] = experiment: Toxicity in mouse assessed as inflammatory cell infiltrate in gastric mucosa at 50 mg/kg, ip for seven consecutive days relative to control; type: organism-based; design: dose 50 mg/kg, route intraperitoneal; settings: in vivo
Outline: (§1)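 After 7 daily ip doses, stomachs were cryosectioned at 3 μm and stained with H&E. Sections were scored blind 0–4 for inflammatory infiltrate, edema, epithelial loss and necrosis. Ten fields (40×) were read per section, means ± SEM.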

Mus musculus [2] = experiment: Antinociceptive activity against Freund's complete adjuvant-induced paw inflammation in mouse assessed as reduction in mechanical hyperalgesia at 50 mg/kg, ip administered 40 mins before CFA challenge measured after 2 to 6 hrs; type: functional, organism-based; design: dose 50 mg/kg
Outline: (§2)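 Mice, lightly halothane-anesthetized, got 20 μL complete Freund's adjuvant (1 mg/mL heat-killed M. tuberculosis in paraffin oil/mannide monooleate) sc into the right hind plantar surface. Treatment was ip in 2% DMSO/saline 40 min before CFA. Mechanical threshold was read with von Frey filaments by the up-down method at 2, 4 and 6 h. n = 6 mice/group, means ± SEM, two-way ANOVA with Bonferroni.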

Mus musculus [3] = experiment: Toxicity in mouse assessed as liver function measuring serum ALT level at 100 mg/kg, ip for seven consecutive days relative to control; type: organism-based; design: dose 100 mg/kg, route intraperitoneal; settings: in vivo
Outline: (§3)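 Mice were weighed and dosed ip once daily for 7 consecutive days, vehicle controls alongside, and monitored for toxic signs and general appearance. At the end, retro-orbital blood was taken under light anesthesia for leukocyte counts. Serum, from blood centrifuged at 2500 rpm for 15 min without anticoagulant, was used for ALT and AST.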

Mus musculus [4] = experiment: Toxicity in mouse assessed as liver function measuring serum ALT level at 50 mg/kg, ip for seven consecutive days relative to control; type: organism-based; design: dose 50 mg/kg, route intraperitoneal; settings: in vivo; outline: as §3
Mus musculus [5] = experiment: Neurotoxicity in mouse assessed as effect on motor coordination at 100 mg/kg, ip after 40 mins by Rotarod test; settings: in vivo
Mus musculus [6] = experiment: Antinociceptive activity against Freund's complete adjuvant-induced paw inflammation in mouse assessed as reduction in paw edema at 50 mg/kg, ip administered 40 mins before CFA challenge measured after 4 hrs; type: functional, organism-based; design: dose 50 mg/kg
Outline: (§4)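 CFA (20 μL, 1 mg/mL heat-killed M. tuberculosis) was injected sc into the right hind plantar surface. Treatment was ip in 2% DMSO/saline 40 min before. Paw volume was read by plethysmometer before and after CFA, and edema taken as the volume difference (mm3/paw). n = 6 mice/group, means ± SEM, two-way ANOVA with Bonferroni.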

Mus musculus [7] = experiment: Antinociceptive activity against Freund's complete adjuvant-induced paw inflammation in IL10-deficient C57BL/6 mouse assessed as reduction in mechanical hyperalgesia at 100 mg/kg, ip administered 40 mins before CFA challenge measured 2 to 6 hrs; type: functional, organism-based; design: dose 100 mg/kg; outline: as §2
Mus musculus [8] = experiment: Toxicity in mouse assessed as leukogram at 50 mg/kg, ip for seven consecutive days relative to control; type: organism-based; design: dose 50 mg/kg, route intraperitoneal; settings: in vivo; outline: as §3
Mus musculus [9] = experiment: Toxicity in mouse assessed as leukogram at 100 mg/kg, ip for seven consecutive days relative to control; type: organism-based; design: dose 100 mg/kg, route intraperitoneal; settings: in vivo; outline: as §3
Mus musculus [10] = experiment: Toxicity in mouse assessed as reduction in corporal mass at 100 mg/kg, ip for seven consecutive days relative to control; type: organism-based; design: dose 100 mg/kg, route intraperitoneal; settings: in vivo; outline: as §3
Mus musculus [11] = experiment: Toxicity in mouse assessed as necrosis in gastric mucosa at 100 mg/kg, ip for seven consecutive days relative to control; type: organism-based; design: dose 100 mg/kg, route intraperitoneal; settings: in vivo; outline: as §1
Mus musculus [12] = experiment: Inhibition of IL10 production in Freund's complete adjuvant-induced C57BL/6 mouse paw at 100 mg/kg, ip administered 40 mins before CFA challenge measured after 3 hrs by ELISA; type: functional, organism-based; design: dose 100 mg/kg
Outline: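 C57BL/6 wild-type mice received an ip dose 40 min before intraplantar CFA. Paw tissue IL-10 was read by ELISA 3 h after CFA, on protein extracts in PBS/0.4 M NaCl/Tween 20 with protease inhibitors. A saline group got 20 μL intraplantar saline instead. n = 6/group, means ± SEM, two-way ANOVA with Bonferroni.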

Mus musculus [13] = experiment: Toxicity in mouse assessed as inflammatory cell infiltrate in gastric mucosa at 100 mg/kg, ip for seven consecutive days relative to control; type: organism-based; design: dose 100 mg/kg, route intraperitoneal; settings: in vivo; outline: as §1
Mus musculus [14] = experiment: Inhibition of IL1-beta production in Freund's complete adjuvant-induced mouse at 50 mg/kg, ip administered 40 mins before CFA challenge measured after 2 hrs by ELISA; type: functional, organism-based; design: dose 50 mg/kg
Outline: (§5)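 CFA was given intraplantar, with ip dosing (2% DMSO/saline vehicle) 40 min earlier. At 2 h, paw skin was taken under terminal halothane anesthesia. Tissue was extracted (100 mg/mL PBS with 0.4 M NaCl, 0.05% Tween 20 and protease inhibitors) and centrifuged at 3000g for 10 min. Supernatant was assayed by mouse ELISA, in pg/mL. n = 6/group.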

Mus musculus [15] = experiment: Antinociceptive activity against formalin-induced pain in mouse assessed as paw licking during early phase (0 to 10 mins) at 50 mg/kg, ip administered 40 mins before formalin challenge; type: functional, organism-based; design: dose 50 mg/kg
Outline: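 Mice were acclimated 30 min in an observation chamber, then given 20 μL of 2.5% formalin sc into the dorsal hind paw. Dosing was ip (2% DMSO/saline vehicle) 40 min beforehand. Time spent licking the injected paw was scored over 0–10 min and 10–60 min. n = 6/group, means ± SEM, ANOVA with Tukey.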

Mus musculus [16] = experiment: Toxicity in mouse assessed as edema in gastric mucosa at 100 mg/kg, ip for seven consecutive days relative to control; type: organism-based; design: dose 100 mg/kg, route intraperitoneal; settings: in vivo; outline: as §1
Mus musculus [17] = experiment: Antinociceptive activity in ip dosed mouse assessed as inhibition of acetic acid-induced abdominal constrictions administered 40 mins before acetic acid challenge measured for 30 mins; type: functional, organism-based; settings: Abdomen
Outline: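 Dosing was ip in 2% DMSO/saline 40 min before ip acetic acid (0.8% v/v, 10 mL/kg). Writhes (abdominal contraction with hind-limb stretching) were counted over 0–30 min. n = 6 mice/group, means ± SEM, ANOVA with Tukey.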

Mus musculus [18] = experiment: Antinociceptive activity against Freund's complete adjuvant-induced paw inflammation in mouse assessed as reduction in paw edema at 50 mg/kg, ip administered 40 mins before CFA challenge measured after 6 hrs; type: functional, organism-based; design: dose 50 mg/kg; outline: as §4
Mus musculus [19] = experiment: Toxicity in mouse assessed as edema in gastric mucosa at 50 mg/kg, ip for seven consecutive days relative to control; type: organism-based; design: dose 50 mg/kg, route intraperitoneal; settings: in vivo; outline: as §1
Mus musculus [20] = experiment: Toxicity in mouse assessed as change in general appearance at 50 mg/kg, ip for seven consecutive days relative to control; type: organism-based; design: dose 50 mg/kg, route intraperitoneal; settings: in vivo; outline: as §3
Mus musculus [21] = experiment: Toxicity in mouse assessed as renal function measuring serum urea level at 100 mg/kg, ip for seven consecutive days relative to control; type: organism-based; design: dose 100 mg/kg, route intraperitoneal; settings: in vivo
Outline: (§6)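 Once-daily ip dosing for seven consecutive days in male mice (22–28 g), with vehicle (2% DMSO in saline) as control. At the end of treatment, blood taken from the retro-orbital plexus under light anesthesia. Serum obtained without anticoagulant by centrifugation at 2500 rpm for 15 min, then assayed biochemically for urea and creatinine. Means ± SEM, 6–9 animals per group.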

Mus musculus [22] = experiment: Toxicity in mouse assessed as renal function measuring serum creatinine level at 50 mg/kg, ip for seven consecutive days relative to control; type: organism-based; design: dose 50 mg/kg, route intraperitoneal; settings: in vivo; outline: as §6
Mus musculus [23] = experiment: Toxicity in mouse assessed as renal function measuring serum creatinine level at 100 mg/kg, ip for seven consecutive days relative to control; type: organism-based; design: dose 100 mg/kg, route intraperitoneal; settings: in vivo; outline: as §6
Mus musculus [24] = experiment: Inhibition of IL1-beta production in Freund's complete adjuvant-induced mouse at 100 mg/kg, ip administered 40 mins before CFA challenge measured after 2 hrs by ELISA; type: functional, organism-based; design: dose 100 mg/kg; outline: as §5
Mus musculus [25] = experiment: Antinociceptive activity against Freund's complete adjuvant-induced paw inflammation in mouse assessed as reduction in paw edema at 50 mg/kg, ip administered 40 mins before CFA challenge measured after 2 hrs; type: functional, organism-based; design: dose 50 mg/kg; outline: as §4

COc1c(O)cc2c(c1O)[C@@H]1O[C@H](CO)[C@@H](O)[C@H](O)[C@H]1OC2=O [BERGENIN]
Non-toxic: Activity (Mus musculus [1]) | Activity (Mus musculus [3]) | Activity (Mus musculus [4]) | Activity (Mus musculus [5]) | Activity (Mus musculus [8]) | Activity (Mus musculus [9]) | Activity (Mus musculus [10]) | Activity (Mus musculus [11]) | Activity (Mus musculus [13]) | Activity (Mus musculus [16]) | Activity (Mus musculus [19]) | Activity (Mus musculus [20]) | Activity (Mus musculus [21]) | Activity (Mus musculus [22]) | Activity (Mus musculus [23])
active: Activity (Mus musculus [2]) | Activity (Mus musculus [6]) | Activity (Mus musculus [7]) | inhibition (Mus musculus [14]) | Activity (Mus musculus [15]) | Activity (Mus musculus [17]) Dose-dependent effect | inhibition (Mus musculus [24]) | Activity (Mus musculus [25])
inactive: inhibition (Mus musculus [12]) | Activity (Mus musculus [18])
